Data published in ChEMBL document CHEMBL1144904, “Isoquine and related amodiaquine analogues: a new generation of improved 4-aminoquinoline antimalarials” (J Med Chem, 2003).

How the values were obtained:
Plasmodium falciparum [1] = assay: In vitro antimalarial activity against chloroquine-resistant Plasmodium falciparum K1; type: functional, organism-based
In short: (§1)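 Parasites kept in continuous culture in human erythrocytes in RPMI 1640 with 25 mM HEPES, 32 mM NaHCO3 and 10% human serum, gassed 3% O2/4% CO2/93% N2. 48-h assay at 2% parasitemia, 0.5% haematocrit, drugs from DMSO stocks diluted in medium, triplicate. [3H]-hypoxanthine added at 24 h, further 24 h at 37 °C, scintillation counting. IC50 by probit interpolation of log dose–response.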

Plasmodium falciparum [2] = assay: In vitro antimalarial activity against Plasmodium falciparum HB; type: functional, organism-based; in short: as §1
Plasmodium yoelii = assay: […] against Plasmodium yoelii NS in peter 4-day assay; type: functional; conditions: 96 h, in the assay text read “In vivo” for “In vitro”
In short: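 Male CD-1 mice (n = 5 per dose group) infected ip with 10^6 parasitized erythrocytes in PBS. Oral gavage dosing at time 0 (2 h post-inoculation) and on days 1, 2 and 3, at 25, 10, 3, 1, 0.3 and 0.1 mg/kg. On day 4, Giemsa-stained tail-blood films were read microscopically for parasite density, and ED50 was derived.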

Compound	IC50 (Plasmodium falciparum [1]) [nM]	IC50 (Plasmodium falciparum [2]) [nM]	ED50 (Plasmodium yoelii) [mg/kg]
Oc1cc(Nc2ccnc3cc(Cl)ccc23)ccc1CN1CCOCC1	112	97.2	–
CC(C)NCc1ccc(Nc2ccnc3cc(Cl)ccc23)cc1O	26.2	20.2	–
CN(C)Cc1ccc(Nc2ccnc3cc(Cl)ccc23)cc1O	18.6	14.8	–
Oc1cc(Nc2ccnc3cc(Cl)ccc23)ccc1CN1CCCCC1	20.3	9.07	–
CCCN(CCC)Cc1ccc(Nc2ccnc3cc(Cl)ccc23)cc1O	30.6	19.8	–
CCN(CC)Cc1cc(Nc2ccnc3cc(Cl)ccc23)ccc1O.Cl	15.1	–	7.65
CCCCN(CCCC)Cc1ccc(Nc2ccnc3cc(Cl)ccc23)cc1O	37.2	51.9	–
CCN(CC)Cc1ccc(Nc2ccnc3cc(Cl)ccc23)cc1O [ISOQUINE]	–	–	2.65
CCN(CC)Cc1ccc(Nc2ccnc3cc(Cl)ccc23)cc1O	–	9.02	–
CCNCc1ccc(Nc2ccnc3cc(Cl)ccc23)cc1O [DESETHYL ISOQUINE]	32.4	16.2	–
CC(C)(C)NCc1ccc(Nc2ccnc3cc(Cl)ccc23)cc1O [GSK-369796]	32.8	30	–
Oc1cc(Nc2ccnc3cc(Cl)ccc23)ccc1CN1CCCC1	21.8	28.4	–
